Reference: ChEMBL document CHEMBL1138633, “Synthesis and CYP24 inhibitory activity of 2-substituted-3,4-dihydro-2H-naphthalen-1-one (tetralone) derivatives” (Bioorg Med Chem Lett, 2004)

Target: T1, 1,25-dihydroxyvitamin D(3) 24-hydroxylase, mitochondrial (Rattus norvegicus, UniProt Q09128)
T1 sequence (Q09128 whole entry): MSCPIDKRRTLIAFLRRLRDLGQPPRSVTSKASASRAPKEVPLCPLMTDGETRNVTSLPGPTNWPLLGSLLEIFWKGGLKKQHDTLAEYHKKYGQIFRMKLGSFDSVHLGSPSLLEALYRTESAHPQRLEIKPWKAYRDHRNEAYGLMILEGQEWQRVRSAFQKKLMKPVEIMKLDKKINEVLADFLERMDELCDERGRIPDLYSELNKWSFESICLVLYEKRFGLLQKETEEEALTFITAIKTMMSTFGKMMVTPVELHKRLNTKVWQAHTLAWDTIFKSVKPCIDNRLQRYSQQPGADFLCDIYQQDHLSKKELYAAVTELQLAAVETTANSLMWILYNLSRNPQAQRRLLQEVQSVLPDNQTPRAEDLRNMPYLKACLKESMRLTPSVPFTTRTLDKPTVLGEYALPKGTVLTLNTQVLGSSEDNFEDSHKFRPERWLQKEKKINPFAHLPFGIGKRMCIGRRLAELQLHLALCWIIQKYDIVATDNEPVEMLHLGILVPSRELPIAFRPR
Assay: Inhibitory activity against 25-hydroxyvitamin D3 24-hydroxylase of rat kidney mitochondria
Method in brief: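 Substrate was [26,27-methyl-3H]-25-hydroxyvitamin D3, taken from a stock of labelled plus unlabelled 25 µM 25(OH)D3 holding 5 µCi/mL. It was incubated with NADPH and inhibitor at varying concentrations (in acetonitrile) in phosphate buffer pH 7.4, shaking at 37 °C for 30 min. Metabolites were extracted with ethyl acetate and analysed by HPLC with online radioactivity detection, quantified by peak area. Results are % inhibition relative to an acetonitrile control.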

| Compound | IC50 [µM] |
| --- | --- |
| COc1ccc2c(c1)CCC(Cc1ccc(O)cc1)C2 (stereo not drawn) | 2.6 |
| COc1ccc2c(c1)CCC(Cc1ccc(O)cc1)C2=O (stereo not drawn) | 3.5 |
| COc1ccc2c(c1)CCC(Cc1cc(C(F)(F)F)ccc1C(F)(F)F)C2=O (stereo not drawn) | 4.5 |
| O=C1c2ccc(O)cc2CCC1Cc1ccc(-c2ccccc2)cc1 (stereo not drawn) | > 20 |
| O=C1c2ccc(O)cc2CCC1Cc1ccc(O)cc1 (stereo not drawn) | 8.9 |
| O=C1/C(=C/c2ccc(-c3ccccc3)cc2)CCc2cc(O)ccc21 | > 100 |
| O=C1c2ccc(O)cc2CCC1Cc1ccccc1-c1ccccc1 (stereo not drawn) | 2.1 |
| CN(C)c1ccc(CC2CCc3cc(O)ccc3C2=O)cc1 (stereo not drawn) | 18 |
| CN(C)c1ccc(/C=C2\CCc3cc(O)ccc3C2=O)cc1 | > 100 |
| CC(=O)N1CCN(c2ccc(OC[C@H]3CO[C@](Cn4ccnc4)(c4ccc(Cl)cc4Cl)O3)cc2)CC1 [KETOCONAZOLE] | 20 |

Other lines, results leading:

| IC50 [µM] | Compound |
| --- | --- |
| > 100 | COc1ccc2c(c1)CC/C(=C\c1cccc(N(C)C)c1)C2=O |
| > 20 | O=C1/C(=C/c2ccc(O)cc2)CCc2cc(O)ccc21 |
| > 20 | COc1ccc2c(c1)CC/C(=C\c1ccccc1C)C2=O |
| > 100 | O=C1/C(=C/c2ccccc2-c2ccccc2)CCc2cc(O)ccc21 |
| 0.9 | COc1ccc2c(c1)CCC(Cc1ccccc1C)C2=O (stereo not drawn) |
| 100 | COc1ccc2c(c1)CC/C(=C\c1ccccc1Br)C2=O |
| > 100 | COc1ccc2c(c1)CC/C(=C\c1cc(C(F)(F)F)ccc1C(F)(F)F)C2=O |
| > 20 | COc1ccc2c(c1)CC/C(=C\c1ccc(O)cc1)C2=O |
